# Active and inactive are the calls of the source. The calls are words filed in the database; no cut-off is given here.
# Tests used:
# [1] = Inhibition of TNFalpha-induced NF-kB (unknown origin) activation expressed in human NCI-H460 cells after 7 hrs by luciferase reporter gene assay; assay type: cell-based; settings: NCI-H460, 7 h
# How it was run: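 NCI-H460 cells transiently co-transfected with pNF-κB-Luc reporter and pSV-β-galactosidase internal control by lipofectamine. Medium changed after 6 h, then 6 h further culture. TNF-α (15 ng ml–1) plus compound given together for 7 h. Luciferase ratio to TNF-α-only cells, corrected for non-TNF background and viability. IC50 from sigmoidal variable-slope fit.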
# HepG2 = assay: Cytotoxicity against human HepG2 cells after 48 hrs by MTT assay; assay type: functional, cell-based; settings: HepG2, 48 h
# How it was run: (§1)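 Cells grown overnight in DMEM + 10% FBS at 37 °C under 5% CO2, then given a range of compound concentrations for 48 h. MTT added for about 4 h, medium replaced by DMSO, absorbance read at 570/630 nm. IC50 reported as mean ± SD of five independent experiments.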
# [2] = Cytotoxicity against human SPCA2 cells after 48 hrs by MTT assay; assay type: functional, cell-based; settings: SPCA2, 48 h; how it was run: as §1
# A549 = assay: Cytotoxicity against human A549 cells after 48 hrs by MTT assay; assay type: functional, cell-based; settings: A549, 48 h; how it was run: as §1
# NCI-H460 [3] = assay: Induction of ROS generation in human NCI-H460 cells at 10 uM after 24 hrs by DCF-DA staining based flow cytometry (reference value: 12.9%); assay type: functional
# NCI-H460 [4] = assay: Inhibition of TNFalpha-induced NF-kB protein expression in human NCI-H460 cells by Western blot analysis; assay type: functional, cell-based
# How it was run: (§2)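 TNF-α-stimulated NCI-H460 cells treated with compound, lysed in ice-cold RIPA with protease and phosphatase inhibitors, protein measured by Bradford. Equal protein run on 12% SDS-PAGE, transferred to PVDF. Probed overnight at 4 °C for TAK1, TAB1, IKKα, p-IKKα/β or NF-κB p65, then HRP secondary (1:2000), chemiluminescence, β-actin loading control. Three separate experiments.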
# NCI-H460 [5] = assay: Cytotoxicity against human NCI-H460 cells harboring pNF-kB-Luc assessed as reduction in cell viability after 7 hrs by MTT assay relative to control; parameters: concentration or dose not given beside the values; settings: nci-h460, 7 h
# [6] = Resistant factor, ratio of IC50 for human NCI-H460/DOX cells to IC50 for human NCI-H460 cells; assay type: functional
# NCI-H460 [7] = assay: Induction of ROS generation in human NCI-H460 cells at 5 uM after 24 hrs by DCF-DA staining based flow cytometry (reference value: 12.9%); assay type: functional
# [8] = Resistant factor, ratio of IC50 for human HepG2/DOX cells to IC50 for human HepG2 cells; assay type: functional
# NCI-H460 [9] = assay: Induction of apoptosis in human NCI-H460 cells assessed as early apoptotic cells at 10 uM after 24 hrs by propidium iodide/Annexin V-FITC staining based flow cytometry (reference value: 2.79%); assay type: functional
# NCI-H460 [10] = assay: Cell cycle arrest in human NCI-H460 cells assessed as accumulation at G1-phase at 10 uM after 24 to 48 hrs by propidium iodide staining based flow cytometry (reference value: 41.83%); assay type: functional
# MGC-803 = assay: Cytotoxicity against human MGC803 cells after 48 hrs by MTT assay; assay type: functional, cell-based; settings: MGC-803, 48 h; how it was run: as §1
# NCI-H460 [11] = assay: Induction of apoptosis in human NCI-H460 cells assessed as chromatin condensation after 24 hrs by Hoechst 33258 staining based fluorescence microscopic method; assay type: functional, cell-based
# How it was run: (§3)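 NCI-H460 cells (2 × 10^6) in six-well plates exposed to 5 or 10 μM for 24 h. Fixed 10 min in 4% paraformaldehyde, washed in cold PBS, stained with Hoechst 33258 for 5 min in the dark. Viewed by fluorescence microscopy at ex 350/em 460 nm; brightly stained condensed nuclei scored as apoptotic.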
# NCI-H460 [12] = assay: Induction of apoptosis in human NCI-H460 cells assessed as nuclear condensation after 24 hrs by Hoechst 33258 staining based fluorescence microscopic method; assay type: functional, cell-based; how it was run: as §3
# NCI-H460 [13] = assay: Induction of apoptosis in human NCI-H460 cells assessed as late apoptotic cells at 10 uM after 24 hrs by propidium iodide/Annexin V-FITC staining based flow cytometry (reference value: 5.4%); assay type: functional
# NCI-H460 [14] = assay: Induction of apoptosis in human NCI-H460 cells after 24 hrs by propidium iodide/Annexin V-FITC staining based flow cytometry; assay type: functional, cell-based
# [15] = Cytotoxicity against human NCI-H460/DOX cells after 48 hrs by MTT assay; assay type: functional, cell-based; settings: NCI-H460, 48 h; how it was run: as §1
# NCI-H460 [16] = assay: Induction of apoptosis in human NCI-H460 cells assessed as necrotic cells at 10 uM after 24 hrs by propidium iodide/Annexin V-FITC staining based flow cytometry (reference value: 2.8%); assay type: functional
# NCI-H460 [17] = assay: Induction of apoptosis in human NCI-H460 cells assessed as early apoptotic cells at 5 uM after 24 hrs by propidium iodide/Annexin V-FITC staining based flow cytometry (reference value: 2.79%); assay type: functional
# [18] = target: Inhibitor of NF-kappa-B kinase alpha/beta (Homo sapiens) (UniProt O14920+O15111); assay: Inhibition of TNFalpha-induced IKKalpha/beta phosphorylation in human NCI-H460 cells by Western blot analysis; assay type: cell-based; how it was run: as §2
# NCI-H460 [19] = assay: Cell cycle arrest in human NCI-H460 cells assessed as accumulation at S-phase at 5 uM after 24 to 48 hrs by propidium iodide staining based flow cytometry (reference value: 54.36%); assay type: functional
# NCI-H460 [20] = assay: Inhibition of TNFalpha-induced TAK1 protein expression in human NCI-H460 cells by Western blot analysis; assay type: functional, cell-based; how it was run: as §2
# NCI-H460 [21] = assay: Induction of apoptosis in human NCI-H460 cells assessed as live cells at 5 uM after 24 hrs by propidium iodide/Annexin V-FITC staining based flow cytometry (reference value: 89%); assay type: functional
# [22] = target: Transcription factor p65 (Homo sapiens) (UniProt Q04206); assay: Inhibition of TNFalpha-induced NF-kB p65 activation human NCI-H460 cells assessed as reduction in DNA binding ability at 5 to 10 uM by ELISA relative to control; assay type: cell-based
# NCI-H460 [23] = assay: Induction of apoptosis in human NCI-H460 cells assessed as live cells at 10 uM after 24 hrs by propidium iodide/Annexin V-FITC staining based flow cytometry (reference value: 89%); assay type: functional
# NCI-H460 [24] = assay: Induction of apoptosis in human NCI-H460 cells assessed as necrotic cells at 5 uM after 24 hrs by propidium iodide/Annexin V-FITC staining based flow cytometry (reference value: 2.8%); assay type: functional
# NCI-H460 [25] = assay: Cytotoxicity against human NCI-H460 cells after 48 hrs by MTT assay; assay type: functional, cell-based; settings: NCI-H460, 48 h; how it was run: as §1
# NCI-H460 [26] = assay: Cell cycle arrest in human NCI-H460 cells assessed as accumulation at G1-phase at 5 uM after 24 to 48 hrs by propidium iodide staining based flow cytometry (reference value: 41.83%); assay type: functional
# T-24 = assay: Cytotoxicity against human T24 cells after 48 hrs by MTT assay; assay type: functional, cell-based; settings: T-24, 48 h; how it was run: as §1
# NCI-H460 [27] = assay: Cell cycle arrest in human NCI-H460 cells assessed as accumulation at S-phase at 10 uM after 24 to 48 hrs by propidium iodide staining based flow cytometry (reference value: 54.36%); assay type: functional
# NCI-H460 [28] = assay: Induction of ROS generation in human NCI-H460 cells at 10 uM after 24 hrs by DCF-DA staining based flow cytometry relative to control; assay type: functional
# NCI-H460 [29] = assay: Inhibition of TNFalpha-induced TAB1 protein expression in human NCI-H460 cells by Western blot analysis; assay type: functional, cell-based; how it was run: as §2
# NCI-H460 [30] = assay: Induction of apoptosis in human NCI-H460 cells assessed as late apoptotic cells at 5 uM after 24 hrs by propidium iodide/Annexin V-FITC staining based flow cytometry (reference value: 5.4%); assay type: functional
# NCI-H460 [31] = assay: Cell cycle arrest in human NCI-H460 cells assessed as accumulation at G2-phase at 5 uM after 24 to 48 hrs by propidium iodide staining based flow cytometry (reference value: 3.82%); assay type: functional
# L02 = assay: Cytotoxicity against human HL7702 cells after 48 hrs by MTT assay; assay type: cell-based; settings: L02, 48 h; how it was run: as §1
# NCI-H460 [32] = assay: Cell cycle arrest in human NCI-H460 cells assessed as accumulation at G2-phase at 10 uM after 24 to 48 hrs by propidium iodide staining based flow cytometry (reference value: 3.82%); assay type: functional
# [33] = Cytotoxicity against human HepG2/DOX cells after 48 hrs by MTT assay; assay type: functional, cell-based; how it was run: as §1
# NCI-H460 [34] = assay: Inhibition of TNFalpha-induced IKKalpha protein expression in human NCI-H460 cells at 5 to 10 uM by Western blot analysis; assay type: functional, cell-based; how it was run: as §2
# Transcription factor p65 (Homo sapiens), sequence (Q04206 whole entry): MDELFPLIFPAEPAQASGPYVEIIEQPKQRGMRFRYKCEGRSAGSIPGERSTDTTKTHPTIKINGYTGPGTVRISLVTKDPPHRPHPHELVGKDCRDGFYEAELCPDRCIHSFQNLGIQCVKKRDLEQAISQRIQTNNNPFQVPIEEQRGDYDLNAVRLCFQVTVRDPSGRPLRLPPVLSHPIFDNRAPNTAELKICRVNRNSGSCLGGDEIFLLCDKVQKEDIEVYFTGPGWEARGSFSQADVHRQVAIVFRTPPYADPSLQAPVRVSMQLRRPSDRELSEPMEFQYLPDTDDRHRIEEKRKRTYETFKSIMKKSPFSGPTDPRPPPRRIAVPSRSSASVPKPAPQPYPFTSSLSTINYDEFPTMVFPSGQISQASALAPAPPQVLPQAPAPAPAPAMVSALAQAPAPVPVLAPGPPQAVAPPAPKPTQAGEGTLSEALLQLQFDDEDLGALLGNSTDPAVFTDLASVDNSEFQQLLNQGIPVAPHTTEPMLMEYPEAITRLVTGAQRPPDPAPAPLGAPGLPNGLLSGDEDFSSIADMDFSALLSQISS
structure (smiles),measurement,setting,value
CC(=O)O[C@H]1CC[C@]2(C)[C@H]3CC=C4[C@@H]5[C@@H](C)[C@H](C)CC[C@]5(C(=O)NCCN(C)C)CC[C@@]4(C)[C@]3(C)CC[C@H]2C1(C)C,IC50,[1],0.36 µM
same,IC50,HepG2,8.14 µM
same,IC50,[2],5.38 µM
same,IC50,A549,4.32 µM
same,Activity,NCI-H460 [3],40.8%
same,inhibition,NCI-H460 [4],Dose-dependent effect
same,Activity,NCI-H460 [5],< 5%
same,Ratio IC50,[6],1.68
same,Activity,NCI-H460 [7],14.9%
same,Ratio IC50,[8],1.33
same,Activity,NCI-H460 [9],47.1%
same,Activity,NCI-H460 [10],53.82%
same,IC50,MGC-803,7.96 µM
same,Activity,NCI-H460 [11],Dose-dependent effect
same,Activity,NCI-H460 [12],Dose-dependent effect
same,Activity,NCI-H460 [13],5.16%
same,Activity,NCI-H460 [14],Dose-dependent effect
same,IC50,[15],5.2 µM
same,Activity,NCI-H460 [16],5.8%
same,Activity,NCI-H460 [17],12.3%
same,inhibition,[18],Dose-dependent effect
same,Activity,NCI-H460 [19],46.27%
same,inhibition,NCI-H460 [20],Dose-dependent effect
same,Activity,NCI-H460 [21],79.9%
same,fold change (FC),[22],2.3
same,Activity,NCI-H460 [23],41.9%
same,Activity,NCI-H460 [24],3.85%
same,IC50,NCI-H460 [25],3.08 µM
same,Activity,NCI-H460 [26],49.26%
same,IC50,T-24,5.51 µM
same,Activity,NCI-H460 [27],41.95%
same,fold change (FC),NCI-H460 [28],>3
same,inhibition,NCI-H460 [29],Dose-dependent effect
same,Activity,NCI-H460 [30],3.9%
same,Activity,NCI-H460 [31],4.46%
same,IC50,L02,> 50 µM
same,Activity,NCI-H460 [32],4.23%
same,IC50,[33],10.8 µM
same,inhibition,NCI-H460 [34],Active
